The target of the first assay is T1, UniProt Q8VGC6.
T1 sequence (whole entry): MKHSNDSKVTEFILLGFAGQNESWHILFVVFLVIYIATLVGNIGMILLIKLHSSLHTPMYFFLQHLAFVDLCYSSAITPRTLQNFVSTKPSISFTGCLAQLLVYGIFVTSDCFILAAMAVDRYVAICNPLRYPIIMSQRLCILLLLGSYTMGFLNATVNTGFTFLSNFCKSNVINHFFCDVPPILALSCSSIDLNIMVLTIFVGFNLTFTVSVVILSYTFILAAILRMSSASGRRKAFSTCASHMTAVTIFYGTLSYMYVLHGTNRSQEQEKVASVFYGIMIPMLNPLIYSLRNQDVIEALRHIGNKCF
The conditions noted are these: stereoisomer not certain. A digest of the protocol:
(§1)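 Values were gathered from published papers (main text and supplementary material), with extra details requested from the original authors when needed, and checked for typos and inconsistencies. Each receptor–molecule pair is called responsive (active) if the original authors judged the measured signal statistically different from baseline, and non-responsive (inactive) otherwise. Assay methods varied by source, often transient mammalian cell-line luciferase assays. Recorded details include cell line, G-protein, co-transfected protein and tags.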
Take `COc1ccccc1`: the “odorant receptor agonist call” value is “inactive”.

As for `CCCCCCCCCC=CC=O`, the “odorant receptor agonist call” value is “inactive”.

As for `CCSCC`, the “odorant receptor agonist call” value was “inactive”.

Turning to `CCC=CCCCCC=O`, the “odorant receptor agonist call” value was “inactive”.

On to `C=CC(=O)CCCCC`, for which the “odorant receptor agonist call” value is “inactive”.

As to `C=CC(=C)CCC=C(C)CCC=C(C)C`, the “odorant receptor agonist call” value was “inactive”.

As for `CCCCCC(=Cc1ccccc1)C(OC)OC`, the “odorant receptor agonist call” value was “inactive”.

On to `CCCCCC(C)O` (stereo not given), for which the “odorant receptor agonist call” value is “inactive”.

Regarding `CC1(C)CC(=O)CC(=O)C1`, the “odorant receptor agonist call” value was “inactive”.

For `CCc1nccnc1CC`, the “odorant receptor agonist call” value was “inactive”.

Take `C=C(C)C1CCC(C)C(O)C1` (stereo not given): the “odorant receptor agonist call” value is “inactive”.

As to `CCCO`, the “odorant receptor agonist call” value was “inactive”.

Take `C=C(C)C1CC=C(C)CC1` (stereo not given): the “odorant receptor agonist call” value was “inactive”.

Consider `CCCCCC=CCCC=O`, for which the “odorant receptor agonist call” value was “inactive”.

For `CCCCCCCCCCOC(C)=O`, the “odorant receptor agonist call” value was “inactive”.

On to `CCCCCOC(=O)CC`, for which the “odorant receptor agonist call” value is “inactive”.

For `CSSSC`, the “odorant receptor agonist call” value was “inactive”.

On to `O=C(OCc1ccccc1)c1ccccc1O`, for which the “odorant receptor agonist call” value is “inactive”.

Take `O=C([O-])CCCCCCC(=O)[O-].[H+].[H+]`: the “odorant receptor agonist call” value is “inactive”.

On to `CCCCCCC=CC=O`, for which the “odorant receptor agonist call” value is “inactive”.

`CCCCOC(=O)CCC`: the “odorant receptor agonist call” value is “inactive”.

Take `Cc1ccc(C(C)C)c(O)c1`: the “odorant receptor agonist call” value was “inactive”.

Take `OCCCCCCCCCO`: the “odorant receptor agonist call” value is “inactive”.

Take `CCCCCCC(=O)OCCCC`: the “odorant receptor agonist call” value was “inactive”.

Turning to `CC(=O)OC1(C)CCC23CC1C(C)(C)C2CCC3C` (stereo not given), the “odorant receptor agonist call” value is “inactive”.

As to `CCCC(C)C(=O)OCC` (stereo not given), the “odorant receptor agonist call” value is “inactive”.

In the case of `CC=Cc1ccc(OC)cc1`, the “odorant receptor agonist call” value is “inactive”.

`Cc1ccc(OC(=O)C(C)C)cc1`: the “odorant receptor agonist call” value was “inactive”.

As for `CCCCCOC(=O)CCC`, the “odorant receptor agonist call” value was “inactive”.

For `CC(C)CS`, the “odorant receptor agonist call” value was “inactive”.

In the case of `C=C(C)C1CCC2(C)OC2C1` (stereo not given), the “odorant receptor agonist call” value was “inactive”.

`CC(=O)C=CC1=C(C)CCCC1(C)C`: the “odorant receptor agonist call” value is “inactive”.

As to `Cc1occc1SSc1ccoc1C`, the “odorant receptor agonist call” value was “inactive”.

As for `CC(C)=CCCC(C)=CCOC(=O)C(C)C`, the “odorant receptor agonist call” value was “inactive”.

Take `CCCCCCCCC=CC=O`: the “odorant receptor agonist call” value was “inactive”.

With `O=C(O)CCCCCBr`, the “odorant receptor agonist call” value is “inactive”.

On to `Cc1ccc2c(c1)OCC(=O)CO2`, for which the “odorant receptor agonist call” value is “inactive”.

`CCOC(=O)CC(C)C`: the “odorant receptor agonist call” value was “inactive”.

Another assay addresses T2, UniProt Q8VGJ3.
T2 sequence (whole entry): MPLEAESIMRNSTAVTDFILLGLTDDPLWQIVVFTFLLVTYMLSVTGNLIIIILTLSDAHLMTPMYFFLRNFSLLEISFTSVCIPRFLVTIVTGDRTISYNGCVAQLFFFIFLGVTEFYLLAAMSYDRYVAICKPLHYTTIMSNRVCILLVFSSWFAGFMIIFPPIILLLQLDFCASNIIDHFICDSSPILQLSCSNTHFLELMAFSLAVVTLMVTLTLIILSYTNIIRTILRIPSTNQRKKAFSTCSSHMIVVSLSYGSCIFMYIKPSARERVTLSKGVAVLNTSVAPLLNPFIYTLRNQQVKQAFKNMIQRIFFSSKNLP
The conditions noted are these: stereoisomer not certain. The procedure, abridged: as §1
Regarding `COc1ccccc1`, the “odorant receptor agonist call” value was “inactive”.

Turning to `CCCCCCCCCC=CC=O`, the “odorant receptor agonist call” value is “inactive”.

In the case of `CCSCC`, the “odorant receptor agonist call” value was “inactive”.

Take `CCC=CCCCCC=O`: the “odorant receptor agonist call” value was “inactive”.

As for `C=CC(=O)CCCCC`, the “odorant receptor agonist call” value is “inactive”.

With `C=CC(=C)CCC=C(C)CCC=C(C)C`, the “odorant receptor agonist call” value was “inactive”.

`CCCCCC(=Cc1ccccc1)C(OC)OC`: the “odorant receptor agonist call” value was “inactive”.

Consider `CCCCCC(C)O` (stereo not given), for which the “odorant receptor agonist call” value is “inactive”.

`CC1(C)CC(=O)CC(=O)C1`: the “odorant receptor agonist call” value is “inactive”.

With `CCc1nccnc1CC`, the “odorant receptor agonist call” value was “inactive”.

As to `C=C(C)C1CCC(C)C(O)C1` (stereo not given), the “odorant receptor agonist call” value is “inactive”.

Regarding `CCCO`, the “odorant receptor agonist call” value was “inactive”.

For the compound `C=C(C)C1CC=C(C)CC1` (stereo not given), the “odorant receptor agonist call” value is “inactive”.

With `CCCCCC=CCCC=O`, the “odorant receptor agonist call” value is “inactive”.

Consider `CCCCCCCCCCOC(C)=O`, for which the “odorant receptor agonist call” value is “inactive”.

Turning to `CCCCCOC(=O)CC`, the “odorant receptor agonist call” value was “inactive”.

For `CSSSC`, the “odorant receptor agonist call” value was “inactive”.

For the compound `O=C(OCc1ccccc1)c1ccccc1O`, the “odorant receptor agonist call” value was “inactive”.

Turning to `O=C([O-])CCCCCCC(=O)[O-].[H+].[H+]`, the “odorant receptor agonist call” value was “inactive”.

For `CCCCCCC=CC=O`, the “odorant receptor agonist call” value is “inactive”.

As to `Cc1ccc(C(C)C)c(O)c1`, the “odorant receptor agonist call” value is “inactive”.

Consider `OCCCCCCCCCO`, for which the “odorant receptor agonist call” value was “inactive”.

Regarding `CCCCCCC(=O)OCCCC`, the “odorant receptor agonist call” value is “inactive”.

On to `CC(=O)OC1(C)CCC23CC1C(C)(C)C2CCC3C` (stereo not given), for which the “odorant receptor agonist call” value was “inactive”.

With `CCCC(C)C(=O)OCC` (stereo not given), the “odorant receptor agonist call” value is “inactive”.

For `CC=Cc1ccc(OC)cc1`, the “odorant receptor agonist call” value was “inactive”.

For the compound `Cc1ccc(OC(=O)C(C)C)cc1`, the “odorant receptor agonist call” value is “inactive”.

As to `CCCCCOC(=O)CCC`, the “odorant receptor agonist call” value was “inactive”.

Turning to `CC(C)CS`, the “odorant receptor agonist call” value was “inactive”.

Turning to `C=C(C)C1CCC2(C)OC2C1` (stereo not given), the “odorant receptor agonist call” value is “inactive”.

`CC(=O)C=CC1=C(C)CCCC1(C)C`: the “odorant receptor agonist call” value is “inactive”.

`Cc1occc1SSc1ccoc1C`: the “odorant receptor agonist call” value is “inactive”.

Consider `CC(C)=CCCC(C)=CCOC(=O)C(C)C`, for which the “odorant receptor agonist call” value was “inactive”.

Turning to `CCCCCCCCC=CC=O`, the “odorant receptor agonist call” value is “inactive”.

As for `O=C(O)CCCCCBr`, the “odorant receptor agonist call” value was “inactive”.

Take `Cc1ccc2c(c1)OCC(=O)CO2`: the “odorant receptor agonist call” value was “inactive”.

In the case of `CCOC(=O)CC(C)C`, the “odorant receptor agonist call” value was “inactive”.

These data come from the M2OR odorant receptor database.
